Screens from PubChem.
Sampled rows, rich in hits. Any-hit rate of the full collection: about 1%.
CAL PDZ FP-1 = untagged CAL PDZ binding inhibitors, primary screen, biochemical, fluorescence polarization, HTS; inhibition, % at 24.9 µM; purified CAL PDZ, TMR-peptide fluorescence polarization, 1 h; 300,000 compounds, 0.92% hits; Golgi-associated PDZ and coiled-coil motif-containing protein (Homo sapiens), Q9HD26;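 active = mean inhibition of at least 30% with at least half of replicates also reaching 30%; inconclusive = no clear call, values can overlap the other calls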;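 note: 0% = DMSO neutral control and 100% = excess unlabeled competitor peptide PRC23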
RAD52 anneal inh = RAD52 DNA annealing inhibitors, primary screen, biochemical, FRET, single point, set 2; recombinant RAD52 DNA annealing, FRET fluorescence; DNA repair protein RAD52 homolog (Homo sapiens), P43351; inhibition, % at 18.7 µM; 360,000 compounds, 0.46% hits; AID 651710, 2012;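 active = every replicate showing at least 50% inhibition; inconclusive = mean inhibition at least 50% but not in every replicate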
ERp5 block = inhibitors of ERp5-driven insulin aggregation, primary screen, biochemical, turbidity, absorbance 650 nm, single point; Protein disulfide-isomerase A6 (Homo sapiens), Q15084; 90 min; inhibition, % at 9.99 µM; 350,000 compounds, 0.05% hits; AID 651711, 2012;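 active = mean replicate inhibition above about 25%, with every replicate also reaching it, limit read from the data, passing the limit was not always enough; inconclusive = only one of those two criteria met; inactive = neither criterion met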
CAL PDZ FP-2 = CAL PDZ peptide-binding inhibitors, primary screen, biochemical, fluorescence polarization, Cer-tagged CAL PDZ, HTS; Golgi-associated PDZ and coiled-coil motif-containing protein (Homo sapiens), Q9HD26; AID 504414, 2011; 330,000 compounds, 0.02% hits; purified CAL PDZ, TMR-peptide fluorescence polarization, 1 h; inhibition, % at 20 µM;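 active = highest replicate inhibition of at least 40%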;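 note: plate controls were DMSO neutral control wells for no effect and unlabeled competitor peptide control wells for full effect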
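Material – purified CerCALP PDZ construct · Detection – FP readout, S and P plane fluorescence · Measure – percent inhibition from loss of millipolarization · Controls – unlabelled peptide for full inhibition, DMSO wells as neutral · Probe or stimulus – TMR-labelled reporter peptide T*-PRC34 bound in PDZ groove · Times – 1 h at RT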
RAD54 branch = inhibitors of human RAD54 branch migration, primary screen, biochemical, fluorescence, single point; RAD54 Holliday junction branch migration, FAM/BHQ fluorescence; DNA repair and recombination protein RAD54-like (Homo sapiens), Q92698; 360,000 compounds, 0.14% hits; inhibition, % at 10.4 µM;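 active = mean normalized replicate activity at least 40 and at least half of replicates scoring 40 or more; inconclusive = only one of the two criteria met; inactive = mean below 40 and under half of replicates reaching 40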;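 note: 0% = median of neutral control wells and 100% = median of positive control wells; inhibitors cause a drop in the FAM fluorescence signal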
PDI inh = inhibitors of human PDI, primary screen, biochemical, turbidity, single point, plate reader. PDI insulin aggregation turbidity, A650, 90 min. inhibition, % at 10 µM. 350,000 compounds, 0.052% hits. AID 588391, 2011;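 active = mean inhibition across replicates of 30% or more, whatever share of single replicates reach that level; inconclusive = mean inhibition below 30% while every single replicate reaches 30%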
Target sequence (P07237 whole entry, looked up): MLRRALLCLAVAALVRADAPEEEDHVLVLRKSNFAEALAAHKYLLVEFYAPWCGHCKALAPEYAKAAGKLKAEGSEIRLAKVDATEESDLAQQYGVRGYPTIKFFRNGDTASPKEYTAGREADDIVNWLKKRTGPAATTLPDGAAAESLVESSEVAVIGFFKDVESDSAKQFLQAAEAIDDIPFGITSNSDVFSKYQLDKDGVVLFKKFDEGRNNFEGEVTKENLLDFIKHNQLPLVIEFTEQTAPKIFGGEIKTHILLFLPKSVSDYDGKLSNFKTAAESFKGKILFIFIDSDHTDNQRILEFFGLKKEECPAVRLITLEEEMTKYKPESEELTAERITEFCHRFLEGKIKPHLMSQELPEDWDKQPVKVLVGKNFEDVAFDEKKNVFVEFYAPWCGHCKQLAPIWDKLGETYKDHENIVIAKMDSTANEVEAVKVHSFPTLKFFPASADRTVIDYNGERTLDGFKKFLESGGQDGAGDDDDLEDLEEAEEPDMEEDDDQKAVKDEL
The depositor's hits bear a star; u = inconclusive; x = no result shown.

SMILES | CAL PDZ FP-1 | RAD52 anneal inh | ERp5 block | CAL PDZ FP-2 | RAD54 branch | PDI inh
O=C(c1ccc2c(c1)OCO2)C1CCCN(Cc2c(F)cccc2Cl)C1 (stereo not given) | x | -2 | -12 | 0 | -8 | -5
O=C(Cc1ccccc1)N1C[C@H]2[C@@H](c3ccccc31)[C@@H](CO)N2Cc1ccccc1 | x | -6 | 4 | x | -5 | x
CC(=O)N1[C@@H]2c3ccc(-c4cccc(C(=O)N(C)C)c4)c(=O)n3C[C@H]1[C@H](CO)[C@H]2C(=O)O | x | 3 | 0 | x | x | x
O=C(Cc1ccccn1)N1CC2(C1)[C@@H](c1ccccc1)[C@@H](CO)N2Cc1ccccn1 | x | -124 | -2 | x | x | x
COC(=O)[C@H]1[C@H](CO)[C@H]2Cn3c(ccc(C4=CCCCC4)c3=O)[C@@H]1N2Cc1cccnc1 | x | 12 | 3 | x | 16 | x
COc1ccc(C#Cc2ccc([C@H]3[C@H](CO)N4CCCCN(C(=O)Cc5cccnc5)C[C@@H]34)cc2)cc1 | x | -7 | 27* | x | 3 | x
Cc1cccc(N2C(=O)NC(=O)/C(=C\c3ccc(N4CCOCC4)cc3)C2=O)c1 | 56* | -52 | x | -1 | x | 2
COc1ccc(C#Cc2ccc([C@@H]3[C@@H](CO)N4CCCCN(C(=O)Cc5cccnc5)C[C@@H]34)cc2)cc1 | x | -19 | -1 | x | -1 | x
COC(=O)C1=C(c2ccc(OC)c(OC)c2)C[C@@H]2CC[C@H]1N2C(=O)N1CCOCC1 | -1 | 1 | -1 | 0 | 4 | -7
CC(=NCc1cccnc1)c1c(O)n(-c2ccc(Cl)cc2)c(=O)[nH]c1=O | 46* | -9 | -3 | 0 | x | 2
O=C(CCN1CCOCC1)NCC(=O)Nc1ccc(Br)cc1C(=O)c1ccccc1 | 36* | x | x | -2 | -6 | -14
C/C=C/c1ccc(C2[C@@H]3CN(Cc4cccnc4)C[C@H]2N3)cc1 (stereo not given in full) | x | 58* | -2 | x | x | x
c1ccc2c(c1)[IH]c1ccccc1-2 | x | 47 | 0 | -6 | 52* | 2
CCN1[C@@H]2c3ccc(-c4ccc(OC)cc4)c(=O)n3C[C@H]1[C@H](CO)[C@H]2C(=O)OC | x | 5 | 0 | x | 8 | x
NC(N)=Nc1ccc2[nH]c3c(c2c1)C[C@@]1(O)[C@H]2Cc4ccc(O)c5c4[C@@]1(CCN2CC1CC1)[C@H]3O5 | 9 | x | x | 1 | 54* | -1
COc1cc2c(cc1O)C[C@H]1NCCc3cc4c(c-2c31)OCO4 | 1 | 89* | -2 | -1 | 21 | -5
Cc1nc2ccccc2c(=O)n1-c1cccnc1 | -9 | x | x | 0 | -3 | 10
Cc1cccc(S(=O)(=O)N2[C@@H]3c4ccc(-c5ccncc5)c(=O)n4C[C@H]2[C@H](CO)[C@H]3C(=O)O)c1 | x | -15 | 3 | x | -4 | x
O=C(Cc1ccccc1)N1CCCCN2[C@@H](CO)[C@H](c3ccc(-c4ccccc4)cc3)[C@@H]2C1 | x | -2 | -1 | x | -9 | x
Cc1nc2ccc(Cl)cc2c(=O)n1-c1ccc([N+](=O)[O-])cc1 | 75* | -3 | 0 | x | -1 | 4
CSc1nc2ccccc2c(=O)n1-c1cccnc1 | 79* | -24 | 7 | 0 | x | 13
COC(=O)C1=C(c2ccc(OC)c(OC)c2)C[C@@H]2CC[C@H]1N2C(=O)N1CCC(C)CC1 | 41* | -8 | -5 | -4 | -2 | -1
CC1CN=C(Nc2ccc(F)c(Cl)c2)S1 (stereo not given) | 54* | -15 | x | 0 | x | -5
COc1cc(OC)c(OC)cc1/C=C1\C(=O)NC(=O)N(Cc2ccccc2)C1=O | 67* | -63 | 5 | 0 | -6 | 6
COc1cccc(CNCCc2ccc(F)cc2)c1 | 77* | -11 | 4 | 0 | -4 | -50
SMILES | CAL PDZ FP-1 | RAD52 anneal inh | ERp5 block | CAL PDZ FP-2 | RAD54 branch | PDI inh
N#Cc1cccc(-c2ccc([C@@H]3[C@@H](CO)N4CCCCN(C(=O)Cc5cccnc5)C[C@H]34)cc2)c1 | x | -2 | -5 | x | 12 | x
CC(=O)O[C@@H]1CC[C@]2(C)C3CC[C@]4(C)C(=O)[C@H](O)CC4C3[C@@H](OC(C)=O)C[C@H]2C1 (stereo not given in full) | 78* | -1 | -1 | -1 | -8 | -4
CCn1nc(/C=C/c2ccccc2)nc2c(=O)n(C)c(=O)nc1-2 | -1 | -46 | 38* | 0 | x | 23
Cc1nc2ccccc2c(=O)n1-c1cccc(O)c1 | 0 | x | x | x | -10 | -9
COc1cccc(CCNCc2c(F)cccc2F)c1 | 3 | 1 | 0 | 0 | x | -1
O=C(c1ccc2c(c1)OCO2)C1CCCN(CC2CCCCC2)C1 (stereo not given) | 78* | -7 | -1 | -2 | x | -11
Cc1ccc(-c2nc3ccccc3c(=O)n2-c2cccc(O)c2)cc1 | 58* | -67 | -1 | -3 | x | 5
O=c1[nH]c(O)c(C=NCCc2ccccc2)c(=O)[nH]1 | 84* | -5 | -1 | -1 | x | -5
Cc1ccnc(NC(=O)CCCc2ccc(N(CCCl)CCCl)cc2)n1 | 51* | 31 | 2 | 15 | -11 | 5
O=C(Cc1ccccc1)N1CC2(C1)[C@@H](c1ccccc1)[C@@H](CO)N2Cc1cccc(F)c1 | x | -50 | -4 | x | x | x
S=C=Nc1cccc(C2(N3CCCCC3)CCCCC2)c1 | -3 | 84* | 0 | -1 | -13 | -10
CN(CC=CCN(C)P(=S)(N1CC1)N1CC1)P(=S)(N1CC1)N1CC1 | 34* | -9 | -4 | -1 | x | 2
O=c1[nH]c(=S)n(C2CC2)c(O)c1C=NCCc1ccccc1 | x | 1 | 3 | x | x | x
Fc1ccc(NC2=NCCS2)cc1Cl | x | x | x | 0 | 4 | 0
COC(=O)[C@@H]1[C@@H](CO)[C@@H]2Cn3c(ccc(-c4cccc(OC)c4)c3=O)[C@H]1N2C(=O)c1ccccc1F | x | -4 | 0 | x | -2 | x
CCCNC(=O)[C@H]1[C@H](CO)[C@H]2Cn3c(cccc3=O)[C@H]2N1C | x | 9 | -2 | x | 3 | x
N#CCCn1cc(C(=O)NCc2ccccc2)c(-c2ccc3c(c2)OCCO3)n1 | 47* | -15 | 5 | 4 | -1 | -5
C/C=C/c1ccc(C2[C@@H]3CN(Cc4cccc(F)c4)C[C@H]2N3)cc1 (stereo not given in full) | x | 38 | 2 | x | x | x
COc1c2c(cc3c1OCO3)CCN(C)C2 | 0 | -8 | -2 | 1 | -10 | 1
CCn1nc(-c2cccs2)nc2c(=O)n(C)c(=O)nc1-2 | -2 | x | x | -2 | u | u
